TAG inh: inhibitors of triacylglycerol accumulation; AID 651582; inhibition, % at 12.5 µM; 0.66% of 230,000 active; H9c2 cells, Nile Red lipid (TAG) fluorescence; cells loaded with 200 µM oleic acid;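 active = pattern-corrected inhibition of lipid staining of at least 50% with the nuclear-stain viability signal not falling by more than 50%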;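 also: 0% = DMSO wells and 100% = triacsin C control wells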
beta cell repl: MIN6 beta-cell proliferation induction. 0.29% of 330,000 active. proliferation, % at 10 µM. MIN6 cells proliferation, ATPlite luminescence, 48 h; cells starved in 0.2% serum; 100% = growth in 10% serum;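 active = compounds whose signal lies at least 3.5 SD above the mean of all wells on their plate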;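 also: 0% = DMSO-treated cells in low-serum medium and 100% = 10% serum control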
Rev-erbA mod: modulates human Rev-erb alpha binding to DNA; P20393; Rev-erbα–FITC-DNA binding, fluorescence polarization, 90 min; activity, % at 10 µM; 0.79% of 370,000 active; AID 1259318;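 active = activity above about 14%, limit read from the data; passing the limit was not always enough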;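 also: 0% = DMSO wells with 35 nM protein and 100% = DMSO wells with 750 nM protein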
Target sequence (P20393 whole entry, looked up): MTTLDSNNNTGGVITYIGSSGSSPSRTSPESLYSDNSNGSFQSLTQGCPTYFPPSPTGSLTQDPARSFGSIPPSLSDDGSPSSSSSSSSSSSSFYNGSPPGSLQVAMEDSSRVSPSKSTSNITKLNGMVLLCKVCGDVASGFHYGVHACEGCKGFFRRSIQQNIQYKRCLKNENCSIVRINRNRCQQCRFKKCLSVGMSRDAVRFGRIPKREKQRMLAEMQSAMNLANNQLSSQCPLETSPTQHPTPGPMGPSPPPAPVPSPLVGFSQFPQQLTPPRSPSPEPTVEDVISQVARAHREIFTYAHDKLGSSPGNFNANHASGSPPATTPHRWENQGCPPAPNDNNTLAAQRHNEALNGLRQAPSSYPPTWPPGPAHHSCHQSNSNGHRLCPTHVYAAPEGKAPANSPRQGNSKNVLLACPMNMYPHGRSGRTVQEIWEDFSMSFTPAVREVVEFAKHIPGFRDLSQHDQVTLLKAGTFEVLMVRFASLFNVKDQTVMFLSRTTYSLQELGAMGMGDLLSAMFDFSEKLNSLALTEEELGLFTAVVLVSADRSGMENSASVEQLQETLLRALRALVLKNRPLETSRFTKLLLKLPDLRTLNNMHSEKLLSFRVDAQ
hiPSC survival: increases survival of single human iPS cells; AID 602274; hiPSC single-cell survival, ATPlite luminescence; 100% = ROCK inhibitor wells, 0% = DMSO; survival enhancement, % at 20 µM; 0.044% of 360,000 active; in the data active = survival enhancement above about 18%;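 also: cells exposed to compounds for 16 hours before the ATP read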
PG9 Ab binder: binds the HIV-1 gp120 antibody PG9. TR-FRET gp120-PG9 antibody binding. inhibition, % at 6.7 µM. 0.43% of 360,000 active; in the data active = inhibition above about 8.5%
T cruzi repl: blocks replication of Trypanosoma cruzi | T. cruzi beta-gal in NIH3T3, luminescence, 90 h | inhibition, % (concentration not given with the values) | 1.4% of 300,000 active | AID 1885;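 active = mean inhibition across valid replicates above about 55%, limit read from the data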;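 also: signal also drops with host cell toxicity which is not excluded here; 0% = plate median of DMSO wells and 100% = zero luminescence signal; higher percent means less beta-gal luminescence so fewer parasites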
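Test system: β-gal T. cruzi (Tulahuen C4) inside NIH/3T3 cells / Quantity: 5,000 cells/well / Measured by: luminescence from GalScreen with 0.05% NP40, read after 60 min / Medium: DMEM plus 2% FBS / Measure: parasite load inhibition, % / Reagent: Tulahuen C4 trypomastigotes, 5000/well / Schedule: co-culture of at least 90 h after 3 h attachment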
The depositor's hits bear a star. The list is not random: actives were taken first. Their share in the collection is about 2.9%.

For COc1ccc(CC(C)N2CCN(Cc3ccccc3)CC2)c(OC)c1 (centres undefined) the results were beta cell repl 3, Rev-erbA mod -2, hiPSC survival -2, PG9 Ab binder 1 and T cruzi repl 61*.
For Cc1cccc(-c2nc(Nc3ccc(N4CCOCC4)cc3)c3ccccc3n2)c1 the results were beta cell repl 0, Rev-erbA mod 6, hiPSC survival -2, PG9 Ab binder -1 and T cruzi repl 56*.
For CCn1cc(CN2CCCC(C(=O)c3ccc(-c4ccccc4)c(F)c3)C2)cn1 (centres undefined) the results were TAG inh -9, beta cell repl -5, Rev-erbA mod 5, hiPSC survival 0, PG9 Ab binder 0 and T cruzi repl 55*.
`CC(C)(C)NC(=O)CCN(/N=C/c1ccccc1F)C1=NS(=O)(=O)c2ccccc21` gave beta cell repl 0, Rev-erbA mod 2, hiPSC survival 0, PG9 Ab binder -1 and T cruzi repl 2.
O=C(NN=Cc1cccc2ccccc12)C1CC1 was read as TAG inh 0, Rev-erbA mod 3, hiPSC survival -3 and PG9 Ab binder -4.
CCCCOc1ccc(/C=N/Nc2cc(N3CCOCC3)nc(C)n2)cc1 was read as beta cell repl -4, Rev-erbA mod 4, hiPSC survival 0, PG9 Ab binder 0 and T cruzi repl 56*.
For Cc1cc(C)nc(NC(=S)Nc2cccc(F)c2)c1 the results were TAG inh -10, beta cell repl 0, Rev-erbA mod 7, hiPSC survival 0, PG9 Ab binder -4 and T cruzi repl 4.
Screening O=C(CCNC(=O)c1ccccc1Cl)Nc1nccs1 returned TAG inh 2, beta cell repl 1, hiPSC survival 1 and T cruzi repl -7.
For Cc1ccc(/C=N/Nc2cc(C)nc(N3CCOCC3)n2)cc1 the results were TAG inh -5, beta cell repl -1, Rev-erbA mod -9, hiPSC survival 0, PG9 Ab binder -2 and T cruzi repl -6.
Screening CC(C)C(NC=C1C(=O)OC(C)(C)OC1=O)C(=O)O (centres undefined) returned beta cell repl -4, Rev-erbA mod 0, hiPSC survival 3, PG9 Ab binder -1 and T cruzi repl -10.
Cc1ccc(-c2nn(-c3ccccc3)cc2C(=O)Nc2ccc(C)c(S(=O)(=O)N3CCOCC3)c2)cc1 was read as beta cell repl -3, Rev-erbA mod 10, hiPSC survival -2, PG9 Ab binder -1 and T cruzi repl 73*.
For Cc1cccc(C2c3[nH]c4ccccc4c3CCN2Cc2cccn2-c2ncccn2)c1 (centres undefined) the results were TAG inh 28, beta cell repl -6, Rev-erbA mod -1, hiPSC survival 0, PG9 Ab binder 0 and T cruzi repl 58*.
CC1CCN(CCCn2c(=S)[nH]c3ccccc3c2=O)CC1 was read as TAG inh 12, beta cell repl -2, Rev-erbA mod -5, hiPSC survival 7, PG9 Ab binder 0 and T cruzi repl -5.
NC(=O)CSc1nc2ccccc2c(=O)n1CCc1ccccc1 was read as beta cell repl -2, Rev-erbA mod -1, hiPSC survival 0, PG9 Ab binder 0 and T cruzi repl -10.
`Cc1sc2ncnc(N3CCC(C(=O)Nc4nc(-c5cccs5)cs4)CC3)c2c1C` gave TAG inh 36, beta cell repl -6, Rev-erbA mod 6, hiPSC survival 0, PG9 Ab binder 0 and T cruzi repl 64*.
CCOc1cc(C)c(Cl)cc1S(=O)(=O)n1ccnc1 was read as beta cell repl -2, Rev-erbA mod 3, hiPSC survival 2, PG9 Ab binder -1 and T cruzi repl 72*.
`CCN(CC)S(=O)(=O)c1ccc(NCCCn2ccnc2)c([N+](=O)[O-])c1` gave beta cell repl -2, Rev-erbA mod 8, hiPSC survival 0, PG9 Ab binder -2 and T cruzi repl 21.
CN(C)c1nc(OCCNC(=O)Nc2ccccc2)nc(N(C)C)n1 was read as beta cell repl -3, Rev-erbA mod -7, hiPSC survival 0, PG9 Ab binder 1 and T cruzi repl 0.
Screening N#Cc1cc2ccccc2nc1SCC(=O)Nc1ccccc1N1CCOCC1 returned Rev-erbA mod 9, hiPSC survival 0, PG9 Ab binder -1 and T cruzi repl 9.
`CN(Cc1ccccc1)C(=O)CSc1nc2c(c(C(F)(F)F)n1)CCc1ccccc1-2` gave TAG inh -14, beta cell repl -6, Rev-erbA mod 11, hiPSC survival -2, PG9 Ab binder -1 and T cruzi repl 36.
Screening COc1cc2nc(N(CCCN(C)C)C(=O)c3ccc(S(=O)(=O)N4CCc5ccccc54)cc3)sc2cc1OC returned TAG inh 27, beta cell repl -8, Rev-erbA mod 5, hiPSC survival 0, PG9 Ab binder 0 and T cruzi repl 55*.
`COc1ccc(/C=C2\CCCc3c2nc2ccccc2c3C(=O)OCC(=O)c2c(N)n(C)c(=O)n(C)c2=O)cc1` gave beta cell repl 0 and T cruzi repl 68*.
`CN1CCN(CCCOc2ccc(-c3ccccc3)cc2)CC1` gave beta cell repl -4, Rev-erbA mod 1, hiPSC survival 0, PG9 Ab binder 1 and T cruzi repl 56*.
`COC(=O)Cn1c(=NC(=O)CSCC(=O)Nc2cc(C)on2)sc2cc(C(=O)OC)ccc21` gave TAG inh -4, beta cell repl -3, Rev-erbA mod 5, hiPSC survival 0, PG9 Ab binder -2 and T cruzi repl -1.
`S=C(Nc1cccc(Cl)c1)NC1CCCCC1` gave TAG inh -13, beta cell repl -4, Rev-erbA mod -2, hiPSC survival -1, PG9 Ab binder -1 and T cruzi repl -8.
Cc1ccc(-c2c[n+](Cc3ccc(Cl)cc3)c3n2CCC3)cc1 was read as TAG inh -8, beta cell repl -4, Rev-erbA mod -8, hiPSC survival -1, PG9 Ab binder 1 and T cruzi repl 61*.
`CC(C)Oc1cccc(C(=O)NC(=S)N2CCN(c3ccc(C(F)(F)F)cc3[N+](=O)[O-])CC2)c1` gave TAG inh 0, beta cell repl -4, Rev-erbA mod 4, hiPSC survival 0, PG9 Ab binder -2 and T cruzi repl 18.

Source: PubChem BioAssay
